Wnt bcat act: activates Wnt/beta-catenin signaling in a reporter cell assay; activator, plate reader; activation, % at 9.35 µM; actives 1.2% (n = 300,000); AID 743398; in the data active = activation above about 30%, passing the limit was not always enough;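 also: 0% = neutral control wells and 100% = positive control wells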
Cneo AK release: Cryptococcus neoformans lysis via adenylate kinase release; lysis activity, % at 15 µM; C. neoformans lysis, adenylate kinase release luminescence, 4 h; normalised: neutral wells 0, clomiphene wells 100; actives 0.2% (n = 360,000);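 active = mean lysis activity across replicates of at least 80%, whatever share of replicates individually reach that level; inactive = mean lysis activity below 80%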
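Material: C. neoformans cells; Schedule: 4 h static compound exposure, 37 °C, read 1 h post-reagent; Measured by: adenylate kinase release luminescence; Read-out: signal increase indicating cell lysis; Controls: Clomiphene as positive lysis control.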
MITF act: MITF TRPM1 promoter activation in melanoma cells; SK-MEL-5 TRPM1-promoter luciferase, 24 h; % of positive control, neutral wells = 0; actives 0.75% (n = 300,000); activation, % at 12.5 µM; AID 588334;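 active = mean activation of at least 80% with every replicate also reaching 80%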;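 also: 0% = neutral control wells and 100% = parthenolide positive control wells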
HIV Env fusion: HIV envelope-mediated fusion inhibition; HeLa-JRFL Env/CEM21 cell fusion, luciferase; actives 1.1% (n = 360,000); inhibition, % at 12.3 µM; AID 651610;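 active = mean replicate inhibition score of at least 50 and every replicate individually at or above 50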;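 also: 0% = plate neutral controls and 100% = maraviroc near 300 nM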
ERAP1 HTS inh: ERAP1 (human) enzyme inhibition. actives 0.15% (n = 340,000). Q9NZ08. inhibition, % at 10.7 µM. recombinant ERAP1, Leu-AMC fluorescence, 60 min;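 active = mean replicate inhibition of at least 30%, or all replicates individually reaching that 30% level; inactive = mean below 30% and not every replicate reaching it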;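 also: 0% = neutral control wells and 100% = L-leucinethiol positive control wells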
Target sequence (Q9NZ08 whole entry, looked up): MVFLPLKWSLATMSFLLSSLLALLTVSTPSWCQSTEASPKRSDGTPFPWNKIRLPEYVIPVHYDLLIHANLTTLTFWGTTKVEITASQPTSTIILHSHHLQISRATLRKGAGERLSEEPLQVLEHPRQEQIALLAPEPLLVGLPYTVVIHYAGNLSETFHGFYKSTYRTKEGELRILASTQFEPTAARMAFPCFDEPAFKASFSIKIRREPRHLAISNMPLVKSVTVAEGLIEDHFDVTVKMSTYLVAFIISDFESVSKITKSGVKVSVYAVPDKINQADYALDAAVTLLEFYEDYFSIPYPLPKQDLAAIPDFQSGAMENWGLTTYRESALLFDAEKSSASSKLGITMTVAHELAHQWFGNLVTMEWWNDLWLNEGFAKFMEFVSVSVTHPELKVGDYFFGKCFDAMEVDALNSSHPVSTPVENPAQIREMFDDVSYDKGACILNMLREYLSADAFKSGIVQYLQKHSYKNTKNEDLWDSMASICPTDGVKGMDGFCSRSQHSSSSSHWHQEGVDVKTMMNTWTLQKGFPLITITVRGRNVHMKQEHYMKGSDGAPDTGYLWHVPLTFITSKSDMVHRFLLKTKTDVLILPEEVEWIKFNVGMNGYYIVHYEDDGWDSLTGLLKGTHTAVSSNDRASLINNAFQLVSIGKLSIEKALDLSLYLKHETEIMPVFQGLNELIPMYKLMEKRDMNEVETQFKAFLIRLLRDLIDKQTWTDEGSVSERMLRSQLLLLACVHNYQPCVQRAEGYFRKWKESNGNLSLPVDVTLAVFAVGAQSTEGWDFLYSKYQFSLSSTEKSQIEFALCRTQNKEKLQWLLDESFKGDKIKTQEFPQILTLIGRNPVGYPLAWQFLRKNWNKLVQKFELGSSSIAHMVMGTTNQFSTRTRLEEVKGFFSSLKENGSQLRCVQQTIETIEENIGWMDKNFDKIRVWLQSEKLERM
esBAF inh: inhibitors of esBAF chromatin remodeling in mouse ES cells | Bmi1-luciferase knock-in reporter, 24 h; 100% = twice the neutral-well signal | reporter increase, % at 12.5 µM | actives 2% (n = 350,000); in the data active = activation above about 40%;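 also: 0% = median of the plate's neutral control wells and 100% = double that signal; a rise in the Bmi1 reporter signal indicates esBAF inhibition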
Numbers without * were called inactive; ? = inconclusive; . = not tested or not shown; [ ] = remark or other dose. Compounds with a hit are over-represented: about 3.5% of the library has one in this group of screens.

SMILES | Wnt bcat act | Cneo AK release | MITF act | HIV Env fusion | ERAP1 HTS inh | esBAF inh
O=C(c1cc([N+](=O)[O-])cc([N+](=O)[O-])c1)N(Cc1nnc(-c2ccccc2Cl)o1)C1CC1 | -2 | . | -33 | 2 | -2 | .
Cc1cccc(NC(=O)/C(C#N)=C/c2ccc(Cl)cc2)n1 | 1 | 2 | -1 | -9 | 1 | -12
CN(C)C(=O)c1ccc(-c2ccccc2[C@H]2[C@@H](C#N)N(C(=O)C3CCCCC3)[C@@H]2CO)cc1 | . | . | . | . | -1 | .
COc1ccc2nc(NC(=O)c3ccccc3C(=O)O)sc2c1 | 1 | 0 | 2 | -7 | -1 | 9
CC(C)(CNC(=O)c1cccc(S(=O)(=O)N2CCCCC2)c1)N1CCOCC1 | 119* | 0 | . | 63* | -6 | 14
O=C(Nc1ccc(N2CCCC2)c(Cl)c1)c1ccco1 | 41* | 24 | 48 | -180 | . | 14
CCCNC(=O)N1CC2(C1)[C@H](c1ccccc1)[C@H](CO)N2Cc1cccc(F)c1 | . | . | . | . | -5 | .
C=CCOc1ccc(/C=C2\SC(=S)N(N3CCOCC3)C2=O)cc1 | 42* | 6 | . | 0 | 1 | .
Cc1noc(C)c1NC(=O)N(C)C[C@@H]1Oc2ccc(NC(=O)NC(C)C)cc2CC(=O)N([C@@H](C)CO)C[C@@H]1C | . | 106* | . | -6[16.7 µM] | -6 | -8
Cc1cc(N)n2ncc(-c3cccc(Br)c3)c2n1 | . | -5 | 66 | . | . | 66*
CC(C)(C)S(=O)(=O)c1cnc(N2CCOCC2)nc1N | 2 | . | . | 10 | 5 | .
CCOC(=O)c1sc(NC(=O)c2ccc(CC)s2)nc1C | . | 1 | 31 | -442 | . | 51*
C[C@@H]1CN([C@H](C)CO)C(=O)c2cc(-c3cccc(F)c3)cnc2O[C@H]1CN(C)Cc1cccc(F)c1 | . | . | . | 40[16.7 µM] | . | -8
CCn1c(COc2ccccc2OC)nc2ccccc21 | 2 | 4 | 39 | -2 | 2 | ?
COc1ccc(C(=Cc2ccccc2[N+](=O)[O-])C(=O)O)cc1 | 49* | . | 18 | -46 | -4 | 14
CN1C(=O)c2cc(NS(C)(=O)=O)ccc2OC[C@H]2O[C@@H](CC(=O)NCc3ccc(-c4ccccc4)cc3)CC[C@H]21 | . | -3 | . | 4[16.7 µM] | 2 | -8
C[C@@H]1CN([C@H](C)CO)C(=O)c2cc(NC(=O)NC3CCCCC3)ccc2O[C@@H](C)CCCCO[C@@H]1CN(C)Cc1ccc(Cl)c(Cl)c1 | . | -1 | . | 13[16.7 µM] | 0 | 6
CC(=O)c1ccc(OCc2cc(C(=O)N3CC4C[C@@H]5CC3C[C@H](C4)C5)no2)cc1 | 30 | -3 | 64 | -54 | 1 | .
COc1ccc(NC(=O)N(C)C[C@H]2Oc3ncc(-c4ccc(C#N)cc4)cc3C(=O)N([C@@H](C)CO)C[C@H]2C)cc1 | . | -2 | . | -15[16.7 µM] | 0 | -2
COc1cccc(CNC(=O)C[C@@H]2C=C[C@H](NC(=O)C3CCC3)[C@H](CO)O2)c1 | . | -15 | . | 65*[16.7 µM] | -9 | 6
Cc1[nH]n(-c2ccccc2)c(=O)c1C=Nc1cccc2cccnc12 | . | . | -43 | 57* | . | .
Cc1ccc(-n2[nH]c(C)c(/C=N/c3ccccn3)c2=O)cc1 | . | -1 | 4 | -15 | -1 | 31
CN1CCc2c(sc3c2C(=O)NC(c2cccc(OC(=O)c4cccs4)c2)N3)C1 (stereo unspecified) | 14 | -3 | . | -47 | -3 | 42*
Cc1nn2c(-c3ccc(F)cc3)ccnc2c1Cl | 4 | -1 | -2 | 16 | 0 | 3
C[C@H]1CN([C@@H](C)CO)S(=O)(=O)c2ccc(-c3cccc(C#N)c3)cc2O[C@@H]1CN(C)C | . | 0 | . | -3[16.7 µM] | 0 | -1
SMILES | Wnt bcat act | Cneo AK release | MITF act | HIV Env fusion | ERAP1 HTS inh | esBAF inh
Cc1ccc(-c2nnc(N3CCN(C(=O)COc4ccccc4)CC3)c3ccccc23)cc1 | . | 3 | -12 | 68* | . | -6
C[C@H]1CN([C@@H](C)CO)C(=O)c2cccc(NS(=O)(=O)c3ccc(Cl)cc3)c2O[C@@H]1CN(C)C(=O)Nc1cccc2ccccc12 | . | 2 | . | -6[16.7 µM] | 2 | 1
c1cnc2ccc(C(c3nnnn3C3CCCCC3)N3CCCCC3)cc2c1 (stereo unspecified) | 7 | 6 | -1 | 105* | . | 9
CO[C@@H]1CN(C)C(=O)c2ccc(NC(=O)NC(C)C)cc2OC[C@@H](C)N(Cc2cncnc2)C[C@@H]1C | . | . | . | . | . | 4
CCOCCCNC(=O)C(c1ccc(Cl)cc1)N1CCC2(CC1)OCCO2 (stereo unspecified) | 60* | -5 | 4 | -82 | . | -16
COc1ccc(NC(=O)c2cc(CC(C)C)on2)cc1OC | 8 | -1 | . | -19 | -4 | 50*
